Results: paper PMC10125284 (ACS Bio & Med Chem Au, 2022)
Entries after “also recorded” stand apart in the source; their conditions may differ. Where two headings read alike, the source gives them in different places.

Key:
Tsr [1] = molecular target: T1, Tsr (Escherichia coli, UniProt P02942); assay: Microfluidic chemotaxis assay, UU1250 expressing Tsr as sole receptor; type: cell-based; details: UU1250 expressing wild-type Tsr as sole receptor and GFP
Tsar [2] = molecular target: T2, Tsar (Escherichia coli, UniProt P02942+P07017); assay: FRET assay, cells expressing Tsar as sole receptor; type: cell-based
Tsr [3] = molecular target: T1, Tsr; assay: FRET; type: cell-based; details: for effect of adaptation to L-serine on FRET response to ligand: Tsr adapted to 200 μM L-serine; for FRET response (kinase activity): Tsr as sole receptor, buffer-adapted
Tsr-LBD [4] = molecular target: T3, Tsr-LBD (Escherichia coli, UniProt P02942); assay: Microscale thermophoresis; type: binding; details: for binding to Tsr-LBD in competition (MST): pocket saturated with high concentration of L-serine (25 mM)
T3 sequence (P02942 30-190): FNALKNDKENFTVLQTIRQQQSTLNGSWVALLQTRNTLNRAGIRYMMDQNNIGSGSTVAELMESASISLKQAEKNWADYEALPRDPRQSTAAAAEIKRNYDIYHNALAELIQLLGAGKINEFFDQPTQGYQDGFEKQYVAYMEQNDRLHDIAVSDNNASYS
Method in brief: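 Tsr residues 30-190 carrying an N-terminal 6×His tag were expressed in E. coli after 1 mM IPTG induction for 6 h at 28 °C. The protein was purified by Ni affinity and gel filtration (50 mM Tris-HCl pH 8.0, 200 mM NaCl) and labelled with a RED-tris-NTA His-tag dye. Compound serial dilutions in HEPES buffer were mixed 1:1 with protein and read in capillaries at 60% excitation and 20% MST power. Kd came from dose-response fits of normalised traces, temperature-jump/thermophoresis mode.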

Tar [5] = molecular target: T4, Tar (Escherichia coli, UniProt P07017); assay: FRET assay, cells expressing Tar as sole receptor; type: cell-based
Tsar [6] = molecular target: T2, Tsar; assay: Microfluidic chemotaxis assay, UU1250 expressing hybrid Tsar as sole receptor; type: cell-based; details: cells expressing hybrid Tsar as sole receptor
Tasr [7] = molecular target: T5, Tasr (Escherichia coli, UniProt P02942+P07017); assay: FRET assay, cells expressing Tasr as sole receptor; type: cell-based
Tsr^N68A [8] = molecular target: T6, Tsr^N68A (Escherichia coli, UniProt P02942, N68A); assay: Microfluidic chemotaxis assay, cells expressing Tsr^N68A as sole receptor; type: cell-based
Tsr^R64A = Tsr^R64A (Escherichia coli, UniProt P02942, R64A); assay: Microfluidic chemotaxis assay, cells expressing Tsr^R64A as sole receptor; type: cell-based
wild-type RP437 = assay: FRET assay, wild-type RP437; type: cell-based, Escherichia coli
[9] = test system: wild-type E. coli strain RP437; assay: Microfluidic chemotaxis assay, wild-type strain RP437; type: cell-based, Escherichia coli; details: wild-type E. coli RP437, all five chemoreceptors
Tar [10] = molecular target: T4, Tar; assay: Microfluidic chemotaxis assay, UU1250 expressing Tar as sole receptor; type: cell-based; details: cells expressing Tar as sole receptor
Tsr^R64AN68A = Tsr^R64AN68A (Escherichia coli, UniProt P02942, N68A/R64A); assay: Microfluidic chemotaxis assay, cells expressing Tsr^R64AN68A as sole receptor; type: cell-based
Tasr [11] = molecular target: T5, Tasr; assay: Microfluidic chemotaxis assay, UU1250 expressing hybrid Tasr as sole receptor; type: cell-based; details: cells expressing hybrid Tasr as sole receptor
Tsr-LBD [12] = molecular target: T3, Tsr-LBD; details: read-out: Kd, previously reported; cited from earlier work
Tsr^N68A [13] = molecular target: T6, Tsr^N68A; assay: FRET assay, cells expressing Tsr^N68A as sole receptor; type: cell-based

T5 sequence (P07017 1-199): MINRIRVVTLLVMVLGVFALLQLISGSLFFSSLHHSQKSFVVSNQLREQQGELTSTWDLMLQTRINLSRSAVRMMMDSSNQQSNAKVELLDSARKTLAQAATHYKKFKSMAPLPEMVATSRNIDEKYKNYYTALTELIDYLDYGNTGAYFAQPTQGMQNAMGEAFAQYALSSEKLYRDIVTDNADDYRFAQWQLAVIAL
T5 sequence (P02942 202-551): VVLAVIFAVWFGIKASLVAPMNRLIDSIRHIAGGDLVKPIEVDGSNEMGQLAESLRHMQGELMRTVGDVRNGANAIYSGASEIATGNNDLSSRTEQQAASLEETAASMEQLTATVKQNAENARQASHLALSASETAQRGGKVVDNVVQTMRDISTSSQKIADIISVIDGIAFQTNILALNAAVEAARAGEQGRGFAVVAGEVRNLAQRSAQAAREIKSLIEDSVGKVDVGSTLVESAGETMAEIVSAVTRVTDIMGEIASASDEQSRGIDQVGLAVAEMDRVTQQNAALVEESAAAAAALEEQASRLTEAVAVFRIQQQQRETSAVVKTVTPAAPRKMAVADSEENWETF
Chain of Tsr^R64A (P02942 whole entry R64A): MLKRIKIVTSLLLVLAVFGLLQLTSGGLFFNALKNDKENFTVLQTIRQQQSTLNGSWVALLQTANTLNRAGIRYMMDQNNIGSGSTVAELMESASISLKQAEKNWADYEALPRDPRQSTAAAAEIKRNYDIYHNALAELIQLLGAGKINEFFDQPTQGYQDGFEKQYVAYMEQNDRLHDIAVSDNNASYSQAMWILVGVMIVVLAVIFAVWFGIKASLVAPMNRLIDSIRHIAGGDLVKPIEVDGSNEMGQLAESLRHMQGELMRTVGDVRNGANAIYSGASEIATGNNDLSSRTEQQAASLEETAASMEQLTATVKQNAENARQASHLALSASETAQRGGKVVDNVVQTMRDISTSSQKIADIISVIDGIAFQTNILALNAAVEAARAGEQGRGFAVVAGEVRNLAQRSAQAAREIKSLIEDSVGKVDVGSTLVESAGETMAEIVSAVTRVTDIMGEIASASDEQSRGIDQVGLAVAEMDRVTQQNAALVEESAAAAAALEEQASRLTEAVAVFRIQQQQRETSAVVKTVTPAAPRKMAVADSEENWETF
Chain of Tsr^R64AN68A (P02942 whole entry R64A/N68A): as the sequence (P02942 whole entry R64A) above, with N68A counted along it
T2 sequence (P02942 1-201): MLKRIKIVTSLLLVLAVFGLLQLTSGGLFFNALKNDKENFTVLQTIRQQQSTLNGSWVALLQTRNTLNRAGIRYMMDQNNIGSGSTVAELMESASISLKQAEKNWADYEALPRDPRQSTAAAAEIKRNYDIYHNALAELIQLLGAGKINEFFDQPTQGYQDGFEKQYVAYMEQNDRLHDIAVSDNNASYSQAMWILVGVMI
T2 sequence (P07017 200-553): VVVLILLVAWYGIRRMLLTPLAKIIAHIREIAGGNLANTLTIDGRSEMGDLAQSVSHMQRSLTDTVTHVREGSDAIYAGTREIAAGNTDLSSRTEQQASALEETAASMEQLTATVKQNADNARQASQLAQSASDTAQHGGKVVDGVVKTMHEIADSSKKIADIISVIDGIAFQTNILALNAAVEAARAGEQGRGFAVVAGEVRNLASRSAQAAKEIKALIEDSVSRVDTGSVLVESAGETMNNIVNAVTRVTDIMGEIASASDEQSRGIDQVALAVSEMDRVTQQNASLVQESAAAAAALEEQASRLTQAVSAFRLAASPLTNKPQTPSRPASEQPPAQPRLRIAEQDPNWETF
T1 sequence (P02942 whole entry): as the sequence (P02942 whole entry R64A) above, with A64R counted along it
T4 sequence (P07017 whole entry): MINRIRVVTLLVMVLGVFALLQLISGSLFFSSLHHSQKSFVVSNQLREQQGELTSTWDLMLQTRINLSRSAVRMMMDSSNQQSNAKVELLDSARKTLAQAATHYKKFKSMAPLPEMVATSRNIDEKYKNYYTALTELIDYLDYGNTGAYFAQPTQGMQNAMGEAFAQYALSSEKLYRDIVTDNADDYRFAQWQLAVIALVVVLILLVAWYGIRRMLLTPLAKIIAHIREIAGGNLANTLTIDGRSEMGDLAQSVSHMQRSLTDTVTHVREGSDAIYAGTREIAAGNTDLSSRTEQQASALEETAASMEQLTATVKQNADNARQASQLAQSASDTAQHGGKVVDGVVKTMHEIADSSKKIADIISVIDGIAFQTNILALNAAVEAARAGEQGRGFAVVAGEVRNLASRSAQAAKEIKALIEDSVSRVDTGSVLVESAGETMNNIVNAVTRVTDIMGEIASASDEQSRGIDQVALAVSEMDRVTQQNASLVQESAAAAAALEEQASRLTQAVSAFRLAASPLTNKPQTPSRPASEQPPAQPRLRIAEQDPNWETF
T6 sequence (P02942 whole entry N68A): as the sequence (P02942 whole entry R64A) above, with A64R, N68A counted along it

Row | SMILES | chemotactic response (microfluidic) (Tsr [1]) | FRET response (Tsar [2]) | effect of adaptation to L-serine on FRET response to ligand (Tsr [3]) | FRET response (kinase activity) (Tsr [3]) | Kd (Tsr-LBD [4]) [mM] | binding to Tsr-LBD in competition (MST) (Tsr-LBD [4]) | FRET response (Tar [5]) | chemotactic response (microfluidic) (Tsar [6]) | FRET response (Tasr [7]) | chemotactic response (microfluidic), compared with wild-type Tsr (Tsr^N68A [8]) | chemotactic response (microfluidic), compared with wild-type Tsr (Tsr^R64A) | FRET response (wild-type RP437) | chemotactic response (microfluidic) [9] | chemotactic response (microfluidic) (Tar [10]) | chemotactic response (microfluidic), compared with wild-type Tsr (Tsr^R64AN68A) | chemotactic response (microfluidic) (Tasr [11]) | Kd (Tsr-LBD [12]) [mM] | FRET response (Tsr^N68A [13])
1 | NC1(C(=O)O)CCCCC1 [ACHC, 1-aminocyclohexanecarboxylic acid] | robust repellent response | repellent response | significantly inhibited | repellent response | 10.6 ± 2.4 | could not bind | no or only a weak response | robust repellent responses | no or only a weak response | weaker repellent responses; also recorded: weak repellent response | weaker repellent responses | repellent response | robust repellent responses | did not show obvious responses | weaker repellent responses | did not show obvious responses | – | –
2 | N[C@@H](CO)C(=O)O [L-serine] | drifted up the L-serine gradient | – | – | attractant response | 0.207 | – | – | – | – | weaker attractant responses | weaker attractant responses | – | – | – | weaker attractant responses | – | 0.0356 | –
3 | CC(C)C[C@H](N)C(=O)O [L-leucine] | repellent response | – | significantly inhibited | repellent response | 23.6 ± 6.8 | could not bind | – | repellent responses | – | attractant response | no response or much weaker responses | – | repellent responses | no response | no response or much weaker responses | no response | – | strong attractant response
